Consider five compounds from publication PMC9418647 (European Journal of Drug Metabolism and Pharmacokinetics, 2022).

One may read the IC50 as the concentration that gives 50% inhibition. Lower therefore signals inhibition by little substance.

The target of one data set is T1, OATP1B1 (Homo sapiens, UniProt Q9Y6L6).
T1 sequence (Q9Y6L6 1-691): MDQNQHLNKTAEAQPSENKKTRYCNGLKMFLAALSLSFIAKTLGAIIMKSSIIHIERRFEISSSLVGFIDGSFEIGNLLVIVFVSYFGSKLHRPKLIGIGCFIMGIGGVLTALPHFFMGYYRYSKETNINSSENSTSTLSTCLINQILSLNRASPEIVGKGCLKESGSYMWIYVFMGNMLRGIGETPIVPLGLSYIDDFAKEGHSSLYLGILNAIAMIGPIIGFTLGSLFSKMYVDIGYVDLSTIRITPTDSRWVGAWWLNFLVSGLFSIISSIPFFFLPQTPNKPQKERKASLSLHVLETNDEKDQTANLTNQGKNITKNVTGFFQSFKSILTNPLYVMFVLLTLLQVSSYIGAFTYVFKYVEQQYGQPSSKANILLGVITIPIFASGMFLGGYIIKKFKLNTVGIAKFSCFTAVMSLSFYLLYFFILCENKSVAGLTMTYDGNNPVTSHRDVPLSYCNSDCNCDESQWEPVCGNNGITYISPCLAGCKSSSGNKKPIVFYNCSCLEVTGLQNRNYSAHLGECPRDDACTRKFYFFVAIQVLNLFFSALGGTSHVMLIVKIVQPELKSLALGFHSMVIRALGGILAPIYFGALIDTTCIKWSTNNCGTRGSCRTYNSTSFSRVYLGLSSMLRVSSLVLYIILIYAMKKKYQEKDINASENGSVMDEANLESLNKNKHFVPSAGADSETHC
Put plainly: Uptake assay for OATP1B1 inhibition in HEK-OATP1B1 cells. Type of data set: in vitro ADME. An outline of the steps: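 OATP1B1 uptake measured across a test-compound concentration range. IC50 reported as greater than the top concentration if inhibition stayed below 50%, and that concentration was then used in the calculation. AUC ratio estimated by the basic static model, assuming substrate clearance runs solely via the transporter.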

The nature of data set [1]: Clinical study: safety and tolerability. In kind it is in vivo, human. An outline of the steps: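 Healthy men given finerenone 40 mg once daily for 10 days, with rosuvastatin. Supine BP, HR and 12-lead ECG recorded after 15 min rest, pre-dose and up to 24 h post-dose. Haematology and chemistry including serum electrolytes taken pre-dose and at 24 and 48 h, except after separated dosing. Adverse events elicited with non-leading questions through follow-up.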

The conditions of data set [2]: finerenone 20 mg; cited from earlier work.
Another data set has as its target T2, OATP1B3 (Homo sapiens, UniProt Q9NPD5).
T2 sequence (Q9NPD5 1-702): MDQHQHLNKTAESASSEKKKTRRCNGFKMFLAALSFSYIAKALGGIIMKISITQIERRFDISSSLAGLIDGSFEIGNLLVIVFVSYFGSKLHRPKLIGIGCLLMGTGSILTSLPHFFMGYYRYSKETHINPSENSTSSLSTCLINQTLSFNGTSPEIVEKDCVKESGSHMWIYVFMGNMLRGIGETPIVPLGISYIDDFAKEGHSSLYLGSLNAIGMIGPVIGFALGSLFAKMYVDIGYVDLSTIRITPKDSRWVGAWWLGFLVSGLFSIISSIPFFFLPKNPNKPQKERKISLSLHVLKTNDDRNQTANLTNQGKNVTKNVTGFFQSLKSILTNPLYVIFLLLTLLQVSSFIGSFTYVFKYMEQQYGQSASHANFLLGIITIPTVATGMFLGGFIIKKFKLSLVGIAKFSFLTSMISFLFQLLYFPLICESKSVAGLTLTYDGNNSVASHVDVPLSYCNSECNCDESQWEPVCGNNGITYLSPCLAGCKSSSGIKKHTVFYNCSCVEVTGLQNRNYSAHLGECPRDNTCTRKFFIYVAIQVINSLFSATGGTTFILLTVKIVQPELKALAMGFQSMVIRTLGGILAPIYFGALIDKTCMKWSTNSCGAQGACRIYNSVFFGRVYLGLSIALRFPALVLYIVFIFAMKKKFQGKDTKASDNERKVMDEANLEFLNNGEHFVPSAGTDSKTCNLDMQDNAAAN
Put plainly: Uptake assay for OATP1B3 inhibition in HEK-OATP1B3 cells. Type of data set: in vitro ADME. Put shortly:
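Transporter-mediated transport measured across a test-compound concentration range. Where inhibition stayed below 50% at the top concentration, IC50 was reported as greater than the highest tested concentration.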

The conditions of data set [3]: cited from earlier work.
The conditions of data set [4]: cited from earlier work. The source holds these as a separate data set.

Structures are written as SMILES.

For the compound `CCOc1ncc(C)c2c1[C@H](c1ccc(C#N)cc1OC)C(C(N)=O)=C(C)N2` [Finerenone, finerenone], the IC50 on OATP1B1 turned out to be 3.2 µM. In addition, the “predicted AUC ratio (AUCR), inhibition of OATP1B1” value at OATP1B1 (basic model R = 1 + [I]inlet,max,u (or Cmax,u)/IC50) is 1.182. Also, the “changes in potassium levels” value in data set [1] (finerenone 40 mg) is recorded as “no relevant changes in potassium levels”. Also, the “serious or severe adverse events” value in data set [1] (finerenone 40 mg alone or with rosuvastatin) is given as “no serious or severe AEs”. Moreover, the tolerability result in data set [1] (repeated doses of finerenone 40 mg once daily, healthy male volunteers) is listed as “well tolerated”. In addition, the “effect on repaglinide (CYP2C8 and OATP substrate)” value in data set [2] is “no effect”. In addition, at OATP1B3, the IC50 was greater than 10 µM. In data set [3], the absolute bioavailability is 43.5%, the “administered dose excreted in feces” value is reported as “approximately 20%”, the “administered dose excreted in urine” value is reported as “About 80%” and the “dose excreted unchanged in feces” value was less than 0.2%. The “dose excreted unchanged in urine” value in data set [3] was less than 1%. For the same compound, the “share of metabolic clearance by CYP3A4” value in data set [3] (remainder attributable to CYP2C8) is on record as “about 90%”.

On to `CC(C)c1nc(N(C)S(C)(=O)=O)nc(-c2ccc(F)cc2)c1/C=C/[C@@H](O)C[C@@H](O)CC(=O)O` [Rosuvastatin, rosuvastatin], for which the “Tmax (expected)” value in data set [4] is “approximately 5 h”.

`CC1=NN(c2ccc(C)c(C)c2)C(=O)/C1=N\Nc1cccc(-c2cccc(C(=O)O)c2)c1O` [eltrombopag]: in data set [4], the “rosuvastatin AUC ratio” value is 1.55 and the “rosuvastatin Cmax ratio” value is given as 2.03.

Consider `Cc1ccc(C)c(OCCCC(C)(C)C(=O)O)c1` [gemfibrozil], for which, in data set [4], the “increase of rosuvastatin AUC” value was 1.88 fold and the “increase of rosuvastatin Cmax” value is listed as 2.21 fold.

Take `CO[C@H]1/C=C/O[C@@]2(C)Oc3c(C)c(O)c4c(O)c(c(/C=N/N5CCN(C)CC5)c(O)c4c3C2=O)NC(=O)/C(C)=C\C=C\[C@H](C)[C@H](O)[C@@H](C)[C@@H](O)[C@@H](C)[C@H](OC(C)=O)[C@@H]1C` [rifampicin]: in data set [4], the “CP-I AUC ratio” value is 4.0, the “CP-III AUC ratio” value is given as 3.3 and the “rosuvastatin AUC ratio” value was 5.0.
